This note sets out measurements from ChEMBL document CHEMBL5252518, “Correlation of in Situ Oxazolidine Formation with Highly Synergistic Cytotoxicity and DNA Cross-Linking in Cancer Cells from Combinations of Doxorubicin and Formaldehyde” (J Med Chem, 2016).

Calls of active or inactive are those of the source. The rule behind the calls is not given here.

Data set [1] has as its system DNA. The data set is described as follows: Induction of DNA interstrand cross-linking in hydrogen peroxide induced human NCI/ADR-RES cells assessed as decrease in comet tail density at 10 uM incubated for 90 mins by comet assay. The data set is classed as functional, cell-based.
Data set [2] concerns DNA. As to the kind of experiment: Induction of DNA (unknown origin) expressed in Escherichia coli DH5alpha interstrand cross-linking assessed as inhibition of NotI-induced DNA digestion at 1.5 to 8 uM incubated for 30 mins by agarose gel electrophoresis based restriction endonuclease digestion assay. The data set is classed as functional. The note with it: dose 1.5-8 µM.
Data set [3] in a line: Genotoxicity in doxorubicin-resistant human NCI/ADR-RES cells assessed as increase in tail DNA density at 10 uM incubated for 90 mins by comet assay. It counts as toxicity, cell-based. The note with it: 1.5 h. Put shortly:
(§1)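 Alkaline single-cell gel electrophoresis (comet) assay. A bulk population of cells was trypsinized, then split into treatment groups and treated in suspension for 90 min. After the drug was removed, cells were promptly embedded in agarose, lysed and electrophoresed under alkaline conditions. Gels were then stained, and the stain density in the comet tail was scored as DNA strand-break content.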

The subject of data set [4] is DNA. The data set is described as follows: Induction of DNA (unknown origin) expressed in Escherichia coli DH5alpha interstrand cross-linking assessed as inhibition of NdeI-induced DNA digestion at 1.5 to 8 uM incubated for 30 mins by agarose gel electrophoresis based restriction endonuclease digestion assay. It counts as functional. The note with it: dose 1.5-8 µM.

Data set [5] deals with NCI/ADR-RES. As to the kind of experiment: Cytotoxicity against doxorubicin-resistant human NCI/ADR-RES cells assessed as inhibition of cell growth incubated for 90 mins by crystal violet staining assay. It counts as functional, cell-based. The note with it: 1.5 h.
Data set [6] in a line: Genotoxicity in doxorubicin-sensitive human MIA PaCa-2 cells assessed as increase in tail DNA density at 250 uM incubated for 90 mins by comet assay. The note with it: mia paca-2, 1.5 h. It counts as toxicity, cell-based. Put shortly:
as §1

The nature of data set [7]: Genotoxicity in doxorubicin-resistant human NCI/ADR-RES cells assessed as increase in tail DNA density at 250 uM incubated for 90 mins by comet assay. The note with it: 1.5 h. The data set is classed as toxicity, cell-based. The essentials: as §1
Data set [8] in a line: Genotoxicity in doxorubicin-sensitive human MIA PaCa-2 cells assessed as increase in tail DNA density at 10 uM incubated for 90 mins by comet assay. It counts as toxicity, cell-based. The note with it: mia paca-2, 1.5 h. The essentials: as §1
The test system of data set [9] is MIA PaCa-2. As to the kind of experiment: Cytotoxicity against doxorubicin-sensitive human MIA PaCa-2 cells assessed as inhibition of cell growth incubated for 30 mins by crystal violet staining assay. The note with it: MIA PaCa-2, 0.5 h.
The test system of data set [10] is MIA PaCa-2. As to the kind of experiment: Cytotoxicity against doxorubicin-sensitive human MIA PaCa-2 cells assessed as inhibition of cell growth incubated for 90 mins by crystal violet staining assay. It counts as functional, cell-based. The note with it: MIA PaCa-2, 1.5 h.
In data set [11] the test system is MIA PaCa-2. The data set is described as follows: Synergistic cytotoxicity against doxorubicin-sensitive human MIA PaCa-2 cells assessed as cell survival incubated for 90 mins in presence of formaldehyde by crystal violet staining assay. It counts as functional. The note with it: 1.5 h.
Data set [12] has as its system NCI/ADR-RES. As to the kind of experiment: Synergistic cytotoxicity against doxorubicin-resistant human NCI/ADR-RES cells assessed as combination index incubated for 90 mins in presence of formaldehyde by crystal violet staining assay. The note with it: 1.5 h.
Data set [13] deals with NCI/ADR-RES. As to the kind of experiment: Cytotoxicity against doxorubicin-resistant human NCI/ADR-RES cells assessed as inhibition of cell growth incubated for 30 mins by crystal violet staining assay. It counts as functional, cell-based. The note with it: 0.5 h.
A short description of data set [14]: Genotoxicity in doxorubicin-sensitive human MIA PaCa-2 cells assessed as increase in DNA damage at 100 uM incubated for 90 mins by comet assay. It counts as toxicity, cell-based. The note with it: mia paca-2, 1.5 h. The essentials:
(§2)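 Cells were trypsinized as one bulk population, split into treatment groups and drug-treated in suspension for 90 min. They were then promptly embedded in agarose, lysed and electrophoresed under alkaline conditions (alkaline single-cell gel electrophoresis). After staining, DNA strand breaks were scored as comet tail stain density.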

The test system of data set [15] is NCI/ADR-RES. As to the kind of experiment: Synergistic cytotoxicity against doxorubicin-resistant human NCI/ADR-RES cells assessed as fold change in IC50 incubated for 90 mins in presence of formaldehyde by crystal violet staining assay. The note with it: 1.5 h.
For data set [16], the system named is NCI/ADR-RES. As to the kind of experiment: Synergistic cytotoxicity against doxorubicin-resistant human NCI/ADR-RES cells assessed as fold change in IC50 incubated for 90 mins in presence of formaldehyde low concentration by crystal violet staining assay. The note with it: 1.5 h.
Data set [17] concerns NCI/ADR-RES. The data set is described as follows: Induction of DNA damage in hydrogen peroxide induced human NCI/ADR-RES cells assessed as increase in comet tail density at 100 uM incubated for 90 mins by comet assay. It counts as functional, cell-based.
Data set [18] can be described thus: Genotoxicity in doxorubicin-resistant human NCI/ADR-RES cells assessed as increase in DNA damage at 100 uM incubated for 90 mins by comet assay. It counts as toxicity, cell-based. The note with it: 1.5 h. The essentials: as §2
In data set [19] the test system is MIA PaCa-2. As to the kind of experiment: Synergistic cytotoxicity against doxorubicin-sensitive human MIA PaCa-2 cells assessed as combination index incubated for 90 mins in presence of formaldehyde by crystal violet staining assay. It counts as functional. The note with it: 1.5 h.
The subject of data set [20] is MIA PaCa-2. The data set is described as follows: Synergistic cytotoxicity against doxorubicin-sensitive human MIA PaCa-2 cells assessed as fold change in IC50 incubated for 90 mins in presence of formaldehyde by crystal violet staining assay. The note with it: 1.5 h. It counts as functional.
Data set [21] concerns NCI/ADR-RES. The data set is described as follows: Synergistic cytotoxicity against doxorubicin-resistant human NCI/ADR-RES cells assessed as fold change in IC50 incubated for 30 mins in presence of formaldehyde by crystal violet staining assay. The note with it: 0.5 h.
Data set [22] deals with NCI/ADR-RES. The data set is described as follows: Cytotoxicity against doxorubicin-resistant human NCI/ADR-RES cells assessed as fold change in IC50 incubated for 3 hrs in presence of pig liver esterase by crystal violet staining assay relative to Doxsaliform. It counts as functional.
Data set [23] concerns NCI/ADR-RES. As to the kind of experiment: Cytotoxicity against doxorubicin-resistant human NCI/ADR-RES cells assessed as fold change in IC50 incubated for 3 hrs in presence of pig liver esterase by crystal violet staining assay. It counts as functional.
Data set [24] has as its system NCI/ADR-RES. As to the kind of experiment: Cytotoxicity against doxorubicin-resistant human NCI/ADR-RES cells assessed as inhibition of cell growth incubated for 3 hrs in presence of pig liver esterase by crystal violet staining assay. The data set is classed as functional, cell-based.
Data set [25] deals with NCI/ADR-RES. The data set is described as follows: Cytotoxicity against doxorubicin-resistant human NCI/ADR-RES cells assessed as inhibition of cell growth incubated for 3 hrs by crystal violet staining assay. It counts as functional, cell-based.
Data set [26] is described as follows: Prodrug conversion in pig liver assessed as esterase-mediated Doxazolidine formation by measuring its half life at 1 uM by HPLC analysis. The data set is classed as ADME, tissue-based, Sus scrofa.
A short description of data set [27]: Half life of compound. The data set is classed as physicochemical.
For data set [28], the system named is MIA PaCa-2. As to the kind of experiment: Synergistic cytotoxicity against doxorubicin-sensitive human MIA PaCa-2 cells assessed as inhibition of cell growth incubated for 90 mins in presence of epirubicin by crystal violet staining assay. The note with it: MIA PaCa-2, 1.5 h.
Data set [29] has as its system MIA PaCa-2. As to the kind of experiment: Synergistic cytotoxicity against doxorubicin-sensitive human MIA PaCa-2 cells assessed as inhibition of cell growth incubated for 90 mins in presence of formaldehyde by crystal violet staining assay. The data set is classed as functional, cell-based. The note with it: MIA PaCa-2, 1.5 h.

On to `COc1cccc2c1C(=O)c1c(O)c3c(c(O)c1C2=O)C[C@@](O)(C(=O)CO)C[C@@H]3O[C@H]1C[C@@H]2NCO[C@@H]2[C@H](C)O1` [DOXAZOLIDINE], for which the outcome with DNA [1], in the data set with DNA [2] and in the data set with DNA [4] was Active. The Activity entry in data set [3], in [6], in data set [7] and in [8] was “Non-Toxic” each time. Also, the IC50 in the data set on NCI/ADR-RES [5] (read-out: IC50) was 48 nM; with NCI/ADR-RES [5] (read-out: pIC50 (converted)), 50.1 nM; in the data set with MIA PaCa-2 [9], 51 µM; with MIA PaCa-2 [10] (read-out: IC50), 0.022 µM; in the data set on MIA PaCa-2 [10] (read-out: pIC50 (converted)), 0.02 µM.

On to `COc1cccc2c1C(=O)c1c(O)c3c(c(O)c1C2=O)C[C@@](O)(C(=O)CO)C[C@@H]3O[C@H]1C[C@H](N)[C@H](O)[C@H](C)O1` [DOXORUBICIN], for which the Activity with MIA PaCa-2 [11] is 75%; in [14], “Toxic”; in data set [18], “Toxic”. Besides, the results for the CI with NCI/ADR-RES [12] and with MIA PaCa-2 [19] were 0.02 and 0.4, respectively. For the same molecule, the outcome in the data set on DNA [2], in the data set with DNA [4] and in the data set on NCI/ADR-RES [17] was Active. Moreover, the IC50 in the data set with NCI/ADR-RES [13] was 220 µM; in the data set with NCI/ADR-RES [5] (read-out: IC50), 620 nM; with NCI/ADR-RES [5] (read-out: pIC50 (converted)) it was 617 nM; with MIA PaCa-2 [9], 4 µM; in the data set on MIA PaCa-2 [10] (read-out: IC50), 66 µM; with MIA PaCa-2 [10] (read-out: pIC50 (converted)), 63.1 µM. Also, the “fold change (FC)” value in the data set with NCI/ADR-RES [15] is 55; in the data set on NCI/ADR-RES [16] it was 2.5; in the data set with MIA PaCa-2 [20], 3.5; with NCI/ADR-RES [21], 9.

Consider `CCCCCOC(=O)Nc1ccc(COC(=O)N2CO[C@@H]3[C@H](C)O[C@@H](O[C@H]4C[C@](O)(C(=O)CO)Cc5c(O)c6c(c(O)c54)C(=O)c4c(OC)cccc4C6=O)C[C@@H]32)cc1`, for which the “fold change (FC)” value in the data set on NCI/ADR-RES [22] turned out to be 25; in the data set with NCI/ADR-RES [23], 30. The IC50 in the data set with NCI/ADR-RES [24] is 3 nM; in the data set on NCI/ADR-RES [25], 2 µM. The t1/2 in [26] was 24 min.

As a reminder, the half-life is how long it takes for the measured level to halve. A high value points to slow decline. On to `COc1cccc2c1C(=O)c1c(O)c3c(c(O)c1C2=O)C[C@@](O)(C(=O)CO)C[C@@H]3O[C@H]1C[C@H](NCNC(=O)c2ccccc2O)[C@H](O)[C@H](C)O1`, for which the IC50 in the data set with NCI/ADR-RES [25] turned out to be 800 µM. Moreover, the half-life in [27] came out at 57 min.

For the molecule `C=O` [FORMALDEHYDE], the IC50 with NCI/ADR-RES [13] was 600 µM; in the data set on NCI/ADR-RES [5] (read-out: IC50), 530000 nM; with NCI/ADR-RES [5] (read-out: pIC50 (converted)), 501000 nM; with MIA PaCa-2 [28], 500 nM; in the data set with MIA PaCa-2 [10] (read-out: IC50), 610 µM; in the data set with MIA PaCa-2 [10] (read-out: pIC50 (converted)), 631 µM.

For `COc1cccc2c1C(=O)c1c(O)c3c(c(O)c1C2=O)C[C@@](O)(C(=O)CO)C[C@@H]3O[C@H]1C[C@H](N)[C@@H](O)[C@H](C)O1` [EPIRUBICIN], the IC50 in the data set with MIA PaCa-2 [29] is 500 nM; with NCI/ADR-RES [5] (read-out: IC50), 630 nM; with NCI/ADR-RES [5] (read-out: pIC50 (converted)), 631 nM; in the data set with MIA PaCa-2 [10] (read-out: IC50) it was more than 100 µM. In addition, the Activity result in data set [14] and in [18] was “Toxic” throughout. The result with NCI/ADR-RES [17] was Active.
